Shown are actives, neighbours in structure and some others; about 2.8% of the full set was active somewhere.
PAFAH1B2 inh = inhibitors of human PAFAH1B2. 340,000 tested, 1.2% active. P68402. recombinant PAFAH1B2, FP-rhodamine activity probe, fluorescence polarization. inhibition, % at 3.39 µM;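 active means inhibition above the mean of all tested compounds plus 3 SD, cut at about 24% in these data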;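 further: 0% = enzyme with DMSO and 100% = wells lacking PAFAH1B2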
Target sequence (P68402 whole entry, looked up): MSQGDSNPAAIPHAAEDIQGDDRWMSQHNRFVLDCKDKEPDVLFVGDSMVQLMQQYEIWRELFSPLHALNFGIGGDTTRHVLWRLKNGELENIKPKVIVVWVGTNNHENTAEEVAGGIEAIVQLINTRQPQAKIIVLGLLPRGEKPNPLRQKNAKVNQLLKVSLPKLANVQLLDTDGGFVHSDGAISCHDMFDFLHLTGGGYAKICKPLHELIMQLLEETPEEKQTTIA
pPAFAH FP inh = pPAFAH (human) enzyme inhibition; Q13093; recombinant pPAFAH, FP-rhodamine probe fluorescence polarization; inhibition, % at 3.39 µM; 330,000 tested, 1.5% active;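 active means inhibition above the mean inhibition across the screen plus 3 SD, cut at about 25% in these data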;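 further: inhibitors block binding of the rhodamine activity-based probe so polarization drops; 0% = enzyme with DMSO and 100% = wells lacking pPAFAH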
Target sequence (Q13093 whole entry, looked up): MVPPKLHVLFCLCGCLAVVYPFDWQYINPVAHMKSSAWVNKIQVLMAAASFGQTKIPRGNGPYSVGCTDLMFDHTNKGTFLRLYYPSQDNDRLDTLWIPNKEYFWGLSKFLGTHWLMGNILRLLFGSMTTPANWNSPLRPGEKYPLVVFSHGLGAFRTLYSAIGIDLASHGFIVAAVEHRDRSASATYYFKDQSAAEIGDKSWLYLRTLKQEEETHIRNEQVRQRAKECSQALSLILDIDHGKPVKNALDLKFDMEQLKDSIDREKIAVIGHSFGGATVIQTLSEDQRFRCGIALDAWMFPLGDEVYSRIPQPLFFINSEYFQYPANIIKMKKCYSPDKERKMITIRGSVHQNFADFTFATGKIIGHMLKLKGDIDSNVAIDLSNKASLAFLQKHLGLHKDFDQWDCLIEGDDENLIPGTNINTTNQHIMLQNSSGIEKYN
PAFAH1B3 inh = inhibitors of human PAFAH1B3 | AID 492972 | recombinant PAFAH1B3, FP-rhodamine probe, fluorescence polarization | inhibition, % at 3.39 µM | 340,000 tested, 0.28% active;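 active means inhibition above the screen-wide average of all tested compounds plus 3 SD, cut at about 25% in these data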;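 further: 0% = enzyme with DMSO only and 100% = wells lacking PAFAH1B3 protein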
ABHD4 inh = inhibitors of mouse ABHD4; Q8VD66; purified mABHD4, FP-Rh probe fluorescence polarization; inhibition, % at 8.92 µM; 370,000 tested, 0.54% active; AID 720543;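 active means inhibition exceeding the mean over every tested compound plus 3 SD, cut at about 30% in these data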;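 further: 0% = plate median of compound wells and 100% = S159A mutant with DMSO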
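Assay system: wild-type mouse ABHD4 protein; compound: single nominal dose of 8.92 µM, 0.89% DMSO final; schedule: 45 min + 60 min at 25 °C; measured by: FP readout, ex 525 nm / em 598 nm; evaluation: % inhibition of FP-Rh probe binding versus controls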
PAFAH2 FP inh = inhibitors of human PAFAH2; Q99487; recombinant PAFAH2, FP-rhodamine activity probe, fluorescence polarization; inhibition, % at 3.39 µM; 340,000 tested, 0.99% active; AID 492956;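 active means inhibition above the mean over all tested compounds plus 3 SD, cut at about 30% in these data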;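 further: inhibitors block probe labeling of enzyme so polarization drops; 0% = enzyme with DMSO and 100% = wells lacking PAFAH2 protein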
HTRA1 inh = HTRA1 (human) protease inhibition | Q92743 | recombinant HTRA1, FP-rhodamine activity-based probe, fluorescence polarization | inhibition, % at 5.96 µM | 340,000 tested, 0.5% active | AID 504803; in the data active means inhibition above about 36%;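 further: 0% = enzyme with DMSO and 100% = wells lacking enzyme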
pPAFAH FP conf = pPAFAH (human) inhibition, confirmed. inhibition, % at 3.39 µM. 2,300 tested, 72% active. recombinant pPAFAH, FP-Rh probe fluorescence polarization. shares compounds with pPAFAH FP inh;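 active means mean inhibition of the triplicate above the hit cutoff set for the earlier primary screen, cut at about 25% in these data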;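 further: 0% = enzyme with DMSO and 100% = wells lacking pPAFAH enzyme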
* = called active by the depositor; · = no result given.

SMILES	PAFAH1B2 inh	pPAFAH FP inh	PAFAH1B3 inh	ABHD4 inh	PAFAH2 FP inh	HTRA1 inh	pPAFAH FP conf
CCC[C@H]1[C@@H](OC(=O)NCc2ccccc2)CC[C@@]23CCCN2C(=O)CCC[C@@H]13	·	·	·	7.4	·	·	·
CN[C@H]1C[C@@H](c2ccccc2Br)N(C(C)=O)C[C@H]1CO	·	·	·	1.4	·	·	·
COc1cc(/C=N/NC(=O)CSc2cc(C)c(Br)cc2C)ccc1O	0.7	8.4	9.2	-4.1	2.1	-16.2	·
CCN(CC)c1ccc(N2C(=O)CSC2=S)cc1	-5.1	47.7*	-14.6	12.7	-15.3	30.9	2.6
O=C(NCCC(=O)N(CCc1ccccc1)Cc1ccccc1)c1ccccc1Cl	-1.8	46.0*	4.1	-7.5	4.7	-9.1	0.9
O=C(NCc1c(F)cccc1F)C1C2C=CC3(CN(Cc4ccccc4)C(=O)C13)O2 (configuration not stated)	·	·	·	0.6	·	·	·
O=C(O)/C(CC(=O)c1ccc(Cl)cc1)=N/Nc1ccc([N+](=O)[O-])cc1[N+](=O)[O-]	20.2	35.2*	9.9	10.7	20.9	11.2	71.5*
Oc1ccccc1-c1cc(C(F)(F)C(F)F)[nH]n1	0.7	15.5	6.1	-9.3	-0.5	-6.5	·
CC(C)=CCc1c(O)c(CC=C(C)C)c2c(c1O)-c1cc(O)c(O)cc1CC2	·	76.4*	·	·	·	·	56.2*
CSc1ccc(COC(=O)c2cc([N+](=O)[O-])ccc2N2CCOCC2)cc1	8.2	40.3*	0.2	-12.0	1.2	-14.5	42.2*
N#CC(C#N)=C1C=C2C=C(N3CCCCC3)CCC2CC1 (configuration not stated)	·	12.8	·	·	·	·	·
O=C(NC1CCCCN(Cc2cccc(Cl)c2)C1=O)c1c(F)cccc1F (configuration not stated)	·	·	·	4.2	·	·	·
O=c1c(-c2ccc(O)cc2)coc2cc(OC3OC(CO)C(O)C(O)C3O)cc(O)c12 (configuration not stated)	7.9	-4.9	2.4	-1.2	-6.1	-13.6	·
CCOC(=O)Cn1c(=O)oc2cc(S(=O)(=O)Nc3ccc(N(CC)CC)cc3C)ccc21	5.2	54.6*	-2.4	8.4	2.0	-0.3	52.8*
Cc1ccc(S(=O)(=O)N2CCC(C(=O)Nc3ccc(S(=O)(=O)N4CCCC4)cc3)CC2)cc1	8.1	-10.8	-3.4	-10.9	-2.6	-38.0	·
Cc1cc(NC(=O)CCc2c[nH]c3ccccc23)ccc1Nc1cccnc1	·	·	·	4.9	·	·	·
CCCCCCSc1cccc(-c2nc3cc(C)ccn3c2NC2CCCCC2)c1	-2.1	6.4	7.6	17.5	-3.6	-5.8	·
COc1cc(N=Nc2cccc(S(N)(=O)=O)c2)c2ccccc2c1N	11.8	49.5*	17.7	-1.4	20.1	30.4	31.5*
O=c1cc(-c2ccccc2)nc2c(-c3ccccc3)c(C(F)(F)F)[nH]n12	·	45.1*	·	-27.6	·	·	54.5*
CCN(CC)C(=O)C1c2ccccc2Oc2ccccc21	3.6	39.4*	15.5	4.9	7.5	6.6	-1.0
Cc1cc(=O)n2[nH]c(-c3ccsc3-n3c(C)ccc3C)cc2n1	8.9	42.2*	10.3	13.4	39.7*	30.0	10.7
CC(/C=N/NC(=O)Cc1cc(=O)[nH][nH]1)=C\c1ccccc1	8.9	53.8*	0.9	10.8	-3.9	0.5	2.5
COc1cc2cc(Oc3ccc4ccc(=O)oc4c3)c(=O)oc2cc1O[C@@H]1O[C@H](CO)[C@@H](O)[C@H](O)[C@H]1O	8.2	49.8*	19.7	14.1	14.9	-13.5	17.6
O=C(/C=C/c1ccco1)NC(=S)Nc1ccc(C(=O)O)cc1	1.8	38.9*	13.0	25.5	-0.4	12.1	6.9
Cc1ccccc1-n1c(SCC(=O)N2CCOCC2)nc(O)cc1=O	-0.2	38.6*	1.8	0.1	4.8	-5.5	8.2
SMILES	PAFAH1B2 inh	pPAFAH FP inh	PAFAH1B3 inh	ABHD4 inh	PAFAH2 FP inh	HTRA1 inh	pPAFAH FP conf
Cc1cc(O)cc(=O)n1-c1cc(C(F)(F)F)cc(C(F)(F)F)c1	·	·	·	0.3	·	·	·
Cc1ccc(/C(N)=N/OC(=O)Cc2ccccc2)cc1	1.2	-2.6	6.7	-1.8	4.6	-6.0	·
O=c1[nH][nH]cc1C=Nc1ccccc1O	3.7	3.2	5.9	1.3	1.8	0.8	·
CC(NC(=O)COC(=O)/C=C/c1ccc([N+](=O)[O-])cc1)c1ccccc1 (configuration not stated)	-3.8	11.5	-2.2	-1.2	12.3	-1.9	·
COC(=O)[C@]12CCCCC=C1N(Cc1ccc(OC)cc1)C(=O)[C@@H]2CC(=O)NCC1CCCCC1	·	·	·	3.4	·	·	·
Brc1ccc2c(c1)OCCOCCOc1cc(Br)ccc1OCCOCCOCCO2	5.5	68.2*	4.8	·	2.2	-28.9	59.5*
Clc1ccc([C@H]2OC[C@@]3(CNCCN4CCOCC4)CS[C@H](c4ccc(Cl)cc4)N23)cc1	·	·	·	1.8	·	·	·
Cc1ccc(/C(N)=N/OC(=O)CCC2CCCC2)cc1	7.3	-2.1	4.8	7.2	5.9	2.6	·
COC(=O)c1cc(-c2ccc(C)c3ccccc23)c(=O)n2c1CCC2	·	·	·	-5.1	·	·	·
CCNc1c2c3c(cccc3n(C)c1=O)C(=O)c1ccccc1-2	·	52.8*	·	·	·	·	45.1*
O=C(CSc1nc2ccsc2c(=O)n1CC1CCC(C(=O)O)CC1)c1ccc(F)cc1 (configuration not stated)	5.5	0.8	2.8	3.1	6.2	-10.2	·
COc1ccc(C(=O)OCC(=O)Nc2ccc(N3CCOCC3)cc2)cc1OC	5.5	-0.3	5.6	-1.1	22.9	3.9	·
COc1ccc(S[C@]2(C(=O)N3CCN(C(C)=O)CC3)CC(=O)N(C(=O)C3CC3)[C@@H]2c2ccc(OC)cc2)cc1	·	·	·	3.4	·	·	·
CCN(CC)c1nc(C)nc2c1nnn2Cc1ccccc1	·	·	·	-0.9	·	·	·
CC(C)C[C@@H]1COc2cccc(N3CCCC3)c2S(=O)(=O)N1C	·	·	·	6.4	·	·	·
COc1ccc(CN2CCC(CNC(=O)NC3CCCC3)CC2)cc1	·	·	·	4.8	·	·	·
COC(=O)C[C@@H]1CC[C@@H]2[C@H](COc3ccc(NC(=O)c4cccc(OC)c4)cc3C(=O)N2C)O1	·	·	·	6.3	·	·	·
CCSC1=C(C#N)C(c2ccc(C)o2)CC(=O)N1 (configuration not stated)	5.7	2.0	6.7	-6.5	7.7	0.9	·
O=C(O)c1cc(Cl)ccc1-c1ccc(/C=C/c2cc(C(F)(F)F)[nH]c(=O)n2)o1	0.8	42.8*	-4.0	-8.3	8.3	2.2	8.5
Cc1cc(SCc2ccc(Cl)cc2Cl)nc(=O)[nH]1	3.5	13.6	-2.7	-4.1	12.8	-17.6	·

Screening results deposited in PubChem by The Scripps Research Institute Molecular Screening Center.
